Results as given in ChEMBL document CHEMBL1275331, “Discovery of a novel 5-HT(3) antagonist/5-HT(1A) agonist 3-amino-5,6,7,8-tetrahydro-2-{4-[4-(quinolin-2-yl)piperazin-1-yl]butyl}quinazolin-4(3H)-one (TZB-30878) as an orally bioavailable agent for irritable bowel syndrome” (J Med Chem, 2010).
Activity calls are given as the source filed them. The calls are words filed in the database; no cut-off is given here.

Experiments:
Rattus norvegicus [1] = assay: Induction of 5HT1A receptor-mediated behavioral activity in rat assessed as appearance of flat body posture at 10 mg/kg, iv after 30 mins; format: functional, organism-based; set-up: dose 10 mg/kg
How it was run: (§1)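 Rats were conditioned to test procedures over 2 weeks and acclimated to the test cage for 1 h. Vehicle was saline containing diluted HCl. Lower lip retraction and flat body posture were scored on a 0–3 scale at 5, 10, 20 and 30 min after dosing.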

[2] = biological target: T1, 5-hydroxytryptamine receptor 3A (Homo sapiens, UniProt P46098); assay: Displacement of [3H]BRL-43694 from human 5HT3 receptor expressed in HEK293 cells by liquid scintillation counting; format: cell-based
T1 sequence (P46098 whole entry): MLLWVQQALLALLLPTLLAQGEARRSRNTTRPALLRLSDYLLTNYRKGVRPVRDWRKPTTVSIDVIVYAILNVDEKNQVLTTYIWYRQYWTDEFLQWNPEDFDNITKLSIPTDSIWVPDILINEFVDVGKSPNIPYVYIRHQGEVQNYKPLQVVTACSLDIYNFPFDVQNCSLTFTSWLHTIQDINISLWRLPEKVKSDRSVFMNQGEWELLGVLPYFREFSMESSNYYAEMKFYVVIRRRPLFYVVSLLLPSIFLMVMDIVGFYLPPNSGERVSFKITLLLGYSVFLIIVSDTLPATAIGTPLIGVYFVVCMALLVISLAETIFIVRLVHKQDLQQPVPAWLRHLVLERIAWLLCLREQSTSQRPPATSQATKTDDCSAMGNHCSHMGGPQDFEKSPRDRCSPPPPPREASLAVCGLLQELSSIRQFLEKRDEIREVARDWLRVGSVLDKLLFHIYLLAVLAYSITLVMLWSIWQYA
How it was run: (§2)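 HEK-293 membranes expressing human 5-HT3 were incubated with 0.5 nmol/L [3H]BRL-43694 (final) for 60 min at 25 °C. Buffer: 50 mM Tris-HCl, 5 mM MgCl2, 1 mM EDTA, pH 7.5. Compound came from 270 μmol/L DMSO stock, diluted in buffer. Filtration was through GF/B presoaked in 0.5% polyethyleneimine, with two cold Tris washes. Run in duplicate or triplicate; percent inhibition calculated.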

[3] = biological target: T2, 5-hydroxytryptamine receptor 1A (Homo sapiens) (UniProt P08908); assay: Agonist activity at human cloned 5HT1A receptor expressed in CHO cells assessed as stimulation of [35S]GTPgammaS binding at 900 uL after 30 mins by liquid scintillation counting; format: functional, cell-based
T2 sequence (whole entry): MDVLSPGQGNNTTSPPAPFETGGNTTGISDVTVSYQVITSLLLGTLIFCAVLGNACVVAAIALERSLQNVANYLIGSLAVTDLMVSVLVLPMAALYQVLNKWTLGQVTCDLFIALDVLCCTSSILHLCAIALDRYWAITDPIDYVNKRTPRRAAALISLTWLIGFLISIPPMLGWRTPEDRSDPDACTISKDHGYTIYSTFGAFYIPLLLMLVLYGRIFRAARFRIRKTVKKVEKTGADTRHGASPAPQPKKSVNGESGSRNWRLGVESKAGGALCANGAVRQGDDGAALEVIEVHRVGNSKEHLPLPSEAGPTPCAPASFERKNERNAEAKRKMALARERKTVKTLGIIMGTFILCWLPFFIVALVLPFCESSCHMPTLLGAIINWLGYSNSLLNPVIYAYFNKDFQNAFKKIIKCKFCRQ
How it was run: (§3)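 Membranes from CHO cells expressing human 5-HT1A were diluted in 20 mM HEPES/3 mM MgCl2/120 mM NaCl, pH 7.4. They were preincubated with 20 μM GDP and test drug for 20 min at 30 °C, then held on ice for 15 min. [35S]GTPγS (100 pM) was added for 30 min at 30 °C. Samples were filtered, washed with cold HEPES/MgCl2 buffer, and bound radioactivity counted; EC50 and Emax reported.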

[4] = biological target: T3, 5-hydroxytryptamine receptor 1A (Homo sapiens, UniProt P08908); assay: Displacement of [3H]8-OH-DPAT from human 5HT1A receptor expressed in CHO cells by liquid scintillation counting; format: cell-based
T3 sequence (P08908 whole entry): T2 sequence (whole entry)
How it was run: (§4)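 CHO-cell membranes with human 5-HT1A were incubated with 0.25 nmol/L [3H]8-OH-DPAT (final) for 60 min at 27 °C. Buffer: 50 mM Tris-HCl, 10 mM MgSO4, 0.5 mM EDTA, 0.1% ascorbic acid, pH 7.4. Compound came from 270 μmol/L DMSO stock, diluted in buffer. Filtration was through GF/C presoaked in 0.3% polyethyleneimine, with two cold Tris washes. Run in duplicate or triplicate; percent inhibition of binding calculated.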

[5] = biological target: T4, 5-hydroxytryptamine receptor 3A (Cavia porcellus) (UniProt O70212); assay: Inhibition of 5HT3 receptor-mediated contraction of guinea pig ileum at 1 umol/L after 20 mins relative to control; format: tissue-based
T4 sequence (whole entry): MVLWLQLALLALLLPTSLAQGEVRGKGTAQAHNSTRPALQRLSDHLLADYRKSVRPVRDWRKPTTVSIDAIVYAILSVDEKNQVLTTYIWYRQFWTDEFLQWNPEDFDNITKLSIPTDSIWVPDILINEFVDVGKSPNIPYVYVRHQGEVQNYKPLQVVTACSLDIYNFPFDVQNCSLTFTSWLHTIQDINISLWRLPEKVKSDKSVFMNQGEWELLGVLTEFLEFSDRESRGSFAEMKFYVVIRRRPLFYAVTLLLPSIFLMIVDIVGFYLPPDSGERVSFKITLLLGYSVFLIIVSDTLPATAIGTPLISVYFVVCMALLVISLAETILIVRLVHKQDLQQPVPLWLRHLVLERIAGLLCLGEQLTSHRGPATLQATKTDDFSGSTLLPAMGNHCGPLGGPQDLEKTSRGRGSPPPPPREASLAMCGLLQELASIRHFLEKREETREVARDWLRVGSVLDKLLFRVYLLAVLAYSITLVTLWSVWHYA
How it was run: (§5)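 Ileum strips in Tyrode solution at 37 °C, gassed 5% CO2/95% O2, isotonic contractions under 1 g load. After at least 3 stable contractions to 10 μM 2-methyl-5-HT, tissue exposed to compound or DMSO vehicle for 20 min, then 10 μM 2-methyl-5-HT re-added; contraction expressed as % inhibition of control.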

[6] = biological target: T3, 5-hydroxytryptamine receptor 1A; assay: Agonist activity at human cloned 5HT1A receptor expressed in CHO cells assessed as stimulation of [35S]GTPgammaS binding after 30 mins by liquid scintillation counting; format: functional, cell-based; how it was run: as §3
Rattus norvegicus [7] = assay: […] activity in rat assessed as inhibition of 5HT-induced bradycardia at 100 ug/kg, iv by von Benzold-Jarisch reflex assay; format: functional
Rattus norvegicus [8] = assay: Induction of 5HT1A receptor-mediated lower lip retraction behavior in rat at 10 mg/kg, iv after 30 mins; format: functional, organism-based; set-up: dose 10 mg/kg; how it was run: as §1
Rattus norvegicus [9] = assay: Effect on 5HT1A receptor-mediated hypothermic effect in rat assessed as change in rectal temperature at 10 mg/kg, iv after 30 mins; format: functional, organism-based; set-up: dose 10 mg/kg
How it was run: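 Rats were conditioned over 2 weeks and acclimated to the cage for 1 h before dosing (vehicle: saline with diluted HCl). Rectal temperature was recorded with a thermistor probe inserted 3 cm, before and 30 min after administration. The change in temperature was reported.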

[10] = biological target: T4, 5-hydroxytryptamine receptor 3A (Cavia porcellus); assay: Inhibition of 5HT3 receptor-mediated contraction of guinea pig ileum at 0.1 umol/L after 20 mins relative to control; format: tissue-based; how it was run: as §5
[11] = Drug level in Sprague-Dawley rat brain at 3 mg/kg, po after 2 hrs by HPLC analysis; format: ADME, organism-based; set-up: dose 3 mg/kg, route oral; conditions: read-out: Drug uptake
How it was run: (§6)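 Total compound concentration was measured in brain and blood at 2, 4 and 8 h after a single oral 3 mg/kg dose. Brain/blood ratio was also derived. Values are mean ± SD of three rats.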

[12] = Drug level in Sprague-Dawley rat blood at 3 mg/kg, po after 2 hrs by HPLC analysis; format: ADME, organism-based; set-up: dose 3 mg/kg, route oral; conditions: whole blood, read-out: Drug uptake; how it was run: as §6
[13] = Ratio of drug level in brain to blood in Sprague-Dawley rat at 3 mg/kg, po after 2 hrs; format: ADME, organism-based; set-up: dose 3 mg/kg, route oral
How it was run: (§7)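 Rats dosed 3 mg/kg orally; total compound levels measured in brain and blood at 2, 4 and 8 h, brain/blood ratio derived. Mean ± SD of three rats.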

[14] = Drug level in Sprague-Dawley rat brain at 3 mg/kg, po after 4 hrs by HPLC analysis; format: ADME, organism-based; set-up: dose 3 mg/kg, route oral; conditions: read-out: Drug uptake; how it was run: as §6
[15] = Ratio of drug level in brain to blood in Sprague-Dawley rat at 3 mg/kg, po after 4 hrs; format: ADME, organism-based; set-up: dose 3 mg/kg, route oral; how it was run: as §7
[16] = Drug level in Sprague-Dawley rat blood at 3 mg/kg, po after 4 hrs by HPLC analysis; format: ADME, organism-based; set-up: dose 3 mg/kg, route oral; conditions: whole blood, read-out: Drug uptake; how it was run: as §6
[17] = Ratio of drug level in brain to blood in Sprague-Dawley rat at 3 mg/kg, po after 8 hrs; format: ADME, organism-based; set-up: dose 3 mg/kg, route oral; how it was run: as §7
[18] = Drug level in Sprague-Dawley rat blood at 3 mg/kg, po after 8 hrs by HPLC analysis; format: ADME, organism-based; set-up: dose 3 mg/kg, route oral; conditions: whole blood, read-out: Drug uptake; how it was run: as §6
[19] = Drug level in Sprague-Dawley rat brain at 3 mg/kg, po after 8 hrs by HPLC analysis; format: ADME, organism-based; set-up: dose 3 mg/kg, route oral; conditions: read-out: Drug uptake; how it was run: as §6
[20] = biological target: T2, 5-hydroxytryptamine receptor 1A (Homo sapiens); assay: Displacement of [3H]8-OH-DPAT from human 5HT1A receptor expressed in CHO cells at 1000 nM by liquid scintillation counting; format: cell-based; how it was run: as §4
[21] = biological target: T2, 5-hydroxytryptamine receptor 1A (Homo sapiens); assay: Displacement of [3H]8-OH-DPAT from human 5HT1A receptor expressed in CHO cells at 100 nM by liquid scintillation counting; format: cell-based; how it was run: as §4
[22] = biological target: T5, 5-hydroxytryptamine receptor 3A (Homo sapiens) (UniProt P46098); assay: Displacement of [3H]BRL-43694 from human 5HT3 receptor expressed in HEK293 cells at 100 nM by liquid scintillation counting; format: cell-based; how it was run: as §2
T5 sequence (whole entry): T1 sequence (P46098 whole entry)

[23] = biological target: T5, 5-hydroxytryptamine receptor 3A (Homo sapiens); assay: Displacement of [3H]BRL-43694 from human 5HT3 receptor expressed in HEK293 cells at 1000 nM by liquid scintillation counting; format: cell-based; how it was run: as §2

Row | SMILES | IC50 [2] | Emax [3] | IC50 [4] | inhibition [5] | EC50 [6] | inhibition [10] | inhibition [20] | inhibition [21] | inhibition [22] | inhibition [23] | further results
1 | Cc1cc(N2CCN(CCCCc3nc4c(c(=O)n3N)CCCC4)CC2)nc2ccccc12 | 59.1 nM | 93.5% | < 10 nM | 100% | 13.7 nM | 97.1% |  |  |  |  | Activity (Rattus norvegicus [1]): inactive; inhibition in vivo at 0.1 mg/kg (Rattus norvegicus [7]): 64.5%; Activity (Rattus norvegicus [8]): inactive; Activity (Rattus norvegicus [9]): inactive
2 | Nn1c(SCCCN2CCN(c3ccc4ccccc4n3)CC2)nc2c(c1=O)CCCC2 | 63.8 nM | 90.3% | 5.6 nM | 95.1% | 182 nM | 80% |  |  |  |  | concentration at 2 h [11]: 63.1 nM; concentration at 2 h [12]: 21.2 nM; Kp at 2 h [13]: 2.99; concentration at 4 h [14]: 32.2 nM; Kp at 4 h [15]: 3.05; concentration at 4 h [16]: 10.6 nM; Kp at 8 h [17]: 2.53; concentration at 8 h [18]: 5.17 nM; concentration at 8 h [19]: 13 nM
3 | Nn1c(=O)c2c(nc1[C@H]1CC[C@@H](N3CCN(c4ccc5ccccc5n4)CC3)CC1)CCCC2 |  |  |  |  |  |  | 91.5% | 42.3% | 19.6% | 87.3% | 
4 | Nn1c(=O)c2c(nc1[C@H]1CC[C@H](N3CCN(c4ccc5ccccc5n4)CC3)CC1)CCCC2 |  |  |  |  |  |  | 96.3% | 76.9% | 1.4% | 18.4% | 
